Measurements from different studies.
Each line is one published result; the experiments were not run side by side.
EGFR: Epidermal growth factor receptor (EGFR, Homo sapiens, UniProt P00533)
EGFR G719C: Epidermal growth factor receptor (EGFR, Homo sapiens, UniProt P00533, G719C)
EGFR del752-759: Epidermal growth factor receptor (EGFR, Homo sapiens, UniProt P00533, del752-759)

SMILES	target	assay	conditions	endpoint	result
C#Cc1cnc(Nc2ccnc(CO)c2)nc1Nc1ccccc1S(C)(=O)=NC#N (stereo not shown)	EGFR	enzyme activity, inhibitor, radiometric	1 µM	remaining activity	80%
COc1ccc2[nH]c3c4[nH]c5ccc(OC)cc5c4c4c(c3c2c1)C(=O)NC4=O	Epidermal growth factor receptor (EGFR, Homo sapiens, UniProt P00533, L861Q)	binding	1 µM	remaining binding	71%
N#Cc1ccc(NC(=O)Nc2ccccc2)cc1	EGFR	cell-free assay, competition with immobilised ligand	25 µM	remaining binding	87%
C#Cc1cnc(Nc2ccc(CO)cc2)nc1Nc1ccccc1C(=O)NC	EGFR	enzyme activity, inhibitor, radiometric	1 µM	remaining activity	10.1%
C[C@H]1CC[C@H](n2c3cnccc3c3cnc(Nc4ccc5c(n4)CCN(C(=O)CO)C5)nc32)CC1	Epidermal growth factor receptor (EGFR, Homo sapiens, UniProt P00533, L858R/T790M)	cell-free assay	1 µM	remaining signal	93%
CNC(=O)c1ccccc1Nc1nc(Nc2ccc(CO)nc2)ncc1Cl	EGFR	enzyme activity, inhibitor, radiometric	1 µM	remaining activity	26%
CCCCC(=O)Nc1ccc(-c2ccc3ncn(CCC)c(=O)c3c2)cn1	Epidermal growth factor receptor (EGFR, Homo sapiens, UniProt P00533, T790M)	binding, competition with immobilised ligand	0.5 µM	remaining binding	100%
CO[C@@H]1[C@H](N(C)C(=O)c2ccccc2)C[C@H]2O[C@]1(C)n1c3ccccc3c3c4c(c5c6ccccc6n2c5c31)C(=O)NC4	EGFR G719C	enzyme activity, inhibitor	1 µM	inhibition	17%
CN1CCN(C(=O)c2ccc(NC(=O)Nc3ccc(N(C)c4ccnc(Nc5ccc(CS(C)(=O)=O)cc5)n4)cc3)cc2)CC1	EGFR del752-759	binding	1 µM	remaining binding	100%
C=CC(=O)N1CCC([C@@H]2CCNc3c(C(N)=O)c(-c4ccc(Oc5ccccc5)cc4)nn32)CC1	Epidermal growth factor receptor (EGFR, Homo sapiens, UniProt P00533, del746-750)	cell-free assay	1 µM	inhibition	21%
C1=C/COCc2cc(ccc2OCCN2CCCC2)Nc2nccc(n2)-c2cccc(c2)COC/1	EGFR G719C	binding	0.1 µM	remaining binding	75%
COc1ccc2oc(-c3ccc4nc(N)oc4c3)c/c(=N\c3ccccc3NC(=O)CCN)c2c1	EGFR	binding	1 µM	remaining binding	97%
CS(=O)(=NC#N)c1ccccc1Nc1nc(Nc2ccnc(CO)c2)ncc1Cl (stereo not shown)	EGFR	enzyme activity, inhibitor, radiometric	1 µM	remaining activity	99.4%
Cc1ccc(NC(=O)c2ccnc(C(F)(F)F)c2)cc1-c1cc(OCCO)nc(N2CCOCC2)c1	Epidermal growth factor receptor (EGFR, Homo sapiens, UniProt P00533, G719S)	binding	1 µM	remaining binding	100%
CC#CC(=O)N1CCC[C@H]1c1nc(-c2ccc(C(=O)Nc3ccccn3)cc2)c2c(N)nccn12	EGFR del752-759	enzyme activity, inhibitor	1 µM	inhibition	0%
COc1c(Cl)cccc1Nc1c(-c2ccncc2OC[C@@H]2COCCO2)[nH]c2c1C(=O)NCC2	EGFR	enzyme activity, inhibitor, radiometric	1 µM	inhibition	> 80%
